# Only some compounds are listed: those with a hit (about 3% of all), similar ones and a draw of the others.
# UBC13 inh: blocks human UBC13 polyubiquitin chain formation. TR-FRET. P61088. AID 485273. inhibition, % at 20 µM. hit rate 0.47% among 330,000; in the data active means inhibition above about 45%, passing the limit was not always enough; inconclusive means no clear call, values can overlap the other calls
# Target sequence (P61088 whole entry, looked up): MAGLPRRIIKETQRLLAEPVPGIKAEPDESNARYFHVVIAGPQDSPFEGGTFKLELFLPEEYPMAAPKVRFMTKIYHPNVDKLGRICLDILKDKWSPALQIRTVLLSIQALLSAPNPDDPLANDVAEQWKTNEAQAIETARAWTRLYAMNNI
# Apaf1 inhib: inhibitors of human Apaf-1 apoptosome; O14727; reconstituted apoptosome caspase-3 activity, DEVD-Rh110 fluorescence; inhibition, % at 20 µM; hit rate 0.71% among 330,000; active means inhibition of at least 40% at 20 µM;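 further: plate controls were DMSO wells for no effect and DEVD-CHO caspase inhibitor wells for full effect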
#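 Material: biochemical Apaf-1 apoptosome reconstitution. Medium: Hepes buffer, pH 7.5. Also added: cytochrome c activation, bis-DEVD rhodamine 110 substrate. Timing: 30 min compound preincubation, 50 min activation, room temperature. Measured by: rhodamine 110 fluorescence at Ex 480/Em 540 nm.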
# SENP7 inh: blocks the human protease SENP7 | AID 434973 | hit rate 1.5% among 330,000 | inhibition, % at 5 µM | Q9BQF6 | recombinant SENP7, Z-RLRGG-aminoluciferin luminescence, 40 min;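 active means inhibition above about 50% at the single test dose, limit read from the data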;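 further: plate controls were DMSO with enzyme for no effect and no enzyme buffer wells for full effect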
# Target sequence (Q9BQF6 706-1050 limits assumed): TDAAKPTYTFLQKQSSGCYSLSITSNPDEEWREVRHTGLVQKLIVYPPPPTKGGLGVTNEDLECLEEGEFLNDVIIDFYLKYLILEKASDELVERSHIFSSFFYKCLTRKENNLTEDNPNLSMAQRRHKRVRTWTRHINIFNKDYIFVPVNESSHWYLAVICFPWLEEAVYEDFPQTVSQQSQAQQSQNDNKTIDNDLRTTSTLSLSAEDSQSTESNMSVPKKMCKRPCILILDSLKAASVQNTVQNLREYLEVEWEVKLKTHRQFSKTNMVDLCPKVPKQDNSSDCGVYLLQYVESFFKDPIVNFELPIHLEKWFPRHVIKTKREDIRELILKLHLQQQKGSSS
# SENP8 block-1: SENP8 protease inhibition. hit rate 1.2% among 330,000. purified SENP8, Z-RLRGG-aminoluciferin cleavage, luminescence. inhibition, % at 10 µM; in the data active means inhibition above about 50%
# Target sequence (Q96LD8 whole entry, looked up): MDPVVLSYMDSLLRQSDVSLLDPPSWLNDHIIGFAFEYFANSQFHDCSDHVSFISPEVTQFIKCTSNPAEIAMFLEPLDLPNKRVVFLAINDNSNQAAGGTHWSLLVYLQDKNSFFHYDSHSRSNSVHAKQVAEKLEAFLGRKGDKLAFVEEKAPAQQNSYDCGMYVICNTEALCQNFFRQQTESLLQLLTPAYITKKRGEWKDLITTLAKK
# SENP6 block: inhibitors of human SENP6 protease; Q9GZR1; inhibition, % at 10 µM; hit rate 1.8% among 330,000; Recombinant SENP6 catalytic domain, aminoluciferin luminescence; AID 2599;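 active means inhibition above about 50% at the single tested dose, limit read from the data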;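 further: plate controls were DMSO wells with enzyme for no effect and DMSO wells lacking enzyme for full effect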
# SENP8 block-2: blocks human SENP8 cleavage of Nedd8 substrate | recombinant SENP8, Nedd8 substrate fluorescence | hit rate 0.64% among 360,000 | AID 602440 | inhibition, % at 20 µM | Q96LD8; in the data active means inhibition mostly above about 40%, no sharp cut-off; inactive means mostly below about 27%
# Casp3 UBC13 ctr: counter-screen for UBC13 inhibitors: human caspase-3 inhibition; shares compounds with UBC13 inh; Recombinant caspase-3, Caspase-Glo 3/7 luminescence, 60 min; inhibition, % at 20 µM; hit rate 4% among 1,400; AID 488856;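 active means mean inhibition across replicates above about 26%, limit read from the data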;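 further: plate controls were DMSO with caspase-3 for no effect and DMSO wells lacking enzyme for full effect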
# UBC13 confirm: human UBC13 polyubiquitin inhibition, confirmed; shares compounds with UBC13 inh; UBC13 polyubiquitination, TR-FRET, biochemical; inhibition, % at 10 µM; hit rate 68% among 1,400; AID 488859; in the data active means inhibition above about 45%; inconclusive means no clear call, values can overlap the other calls
# An asterisk follows results filed as active; i = inactive; ? = inconclusive; nt = no result shown.
SMILES,UBC13 inh,Apaf1 inhib,SENP7 inh,SENP8 block-1,SENP6 block,SENP8 block-2,Casp3 UBC13 ctr,UBC13 confirm
CN(C)CCCNc1nc2sc3c(c2c(=O)n1CCc1ccccc1)CCCCC3,49.3*,12.7,-2.7,-1.9,-9.4,18.6,-1.2,72.6*
CC(=O)Cc1nsc(NC(=O)c2oc(-c3ccccc3Cl)cc2C)n1,7.0,3.3,5.2,3.9,0.1,-179.1,nt,nt
CCOc1ccc(-c2nc(S(=O)(=O)c3ccccc3)c(NC)o2)cc1,46.7*,-7.8,-10.1,1.3,-14.5,-18.8,-0.2,33.1
Cc1cc(C2N=C(N)Nc3nc4ccccc4n32)c(C)n1-c1ccccc1Cl (centres undefined),46.3*,32.7,-6.2,-10.4,-19.3,19.9,-3.5,55.4*
CCOc1ccc(CCNC(=O)CCNS(=O)(=O)c2ccc3c(c2)CCN3C(C)=O)cc1OCC,3.8,-8.0,0.7,7.3,9.4,4.6,nt,nt
O=C(CCCCCn1c(SCc2ccncc2)nc2ccccc2c1=O)NCc1ccco1,69.4*,17.1,7.4,-4.9,-5.8,-2.6,-2.7,47.4*
Cc1cc(C)n(-c2cc(-n3nc(C)cc3C)ncn2)n1,2.4,7.1,-1.9,-7.3,-21.4,14.3,nt,nt
O=C(NC(c1ccccc1)c1ccccc1)C1CCCN(S(=O)(=O)c2cnc[nH]2)C1 (centres undefined),0.2,-3.1,2.6,5.4,11.4,6.3,nt,nt
CCOC(=O)c1sc2nc(C3CC3)cc(-c3ccc(OC)cc3)c2c1N,48.3*,12.2,4.0,-2.4,-2.2,-430.3,-3.1,?
CC(/C=N/NC(=O)c1sc(N)nc1C)=C\c1ccccc1,85.2*,-12.6,69.4*,-0.8,35.7,-162.0,42.7*,96.1*
CC(C)NS(=O)(=O)c1ccc(OCC(=O)Nc2cccc(F)c2)cc1,13.5,-0.4,6.0,-0.7,-25.8,13.4,nt,nt
CC1(C)CC(=O)c2sc(NC(=O)C(C)(C)C)nc2C1,11.3,-12.5,-3.3,6.7,-4.9,-6.5,nt,nt
Cc1sc2ncnc(N)c2c1C,61.0*,-15.7,-4.1,-1.1,-0.4,23.0,-6.9,49.2*
CCC(=O)NC(=S)NNC(=O)c1ccc(NC(=O)c2ccccc2)cc1,70.7*,-8.1,3.3,3.0,-3.4,2.1,12.5,91.2*
O=C(/C=C/c1cccs1)NCc1ccccc1,-16.8,4.3,-8.6,-16.6,14.6,3.6,nt,nt
CCC(C)(C)NC(=O)CN(C(=O)c1snc(C(N)=O)c1N)c1ccc2c(c1)OCCO2,70.2*,-5.0,0.7,7.0,-30.0,-53.3,-5.7,59.4*
Oc1ccc(N2Cc3ccccc3C2)cc1,-0.4,20.7,0.5,-8.2,-2.1,9.1,nt,nt
C/C(=N\NC(=O)c1ccccc1[N+](=O)[O-])c1c(O)cc(C)oc1=O,-2.3,-1.8,4.0,3.4,-11.3,19.3,nt,nt
O=C(CSCc1ccc([N+](=O)[O-])cc1)N/N=C/c1cccnc1,85.6*,-0.8,-1.9,-14.7,7.7,9.5,-1.2,95.9*
CN1CCN(C(=O)C2CCN(c3ncnc4c3nc3n4CCCCC3)CC2)CC1,86.0*,-3.9,12.9,-4.3,-12.8,8.7,5.4,100.7*
CCC[C@@H](CN[C@@H](CNC)[C@H](C)CC)NCC1CCC(C(C)(C)C)CC1 (some centres undefined),63.4*,2.9,-2.9,-1.7,-4.0,22.1,-2.7,60.6*
[O-]C1=N/[N+](=C/c2ccccc2)CC1,0.3,-5.0,4.6,-4.0,-8.9,19.3,nt,nt
Cc1nnc(NC(=O)c2sc3ccccc3c2Cl)s1,-10.8,14.3,0.7,1.2,47.3,-41.4,nt,nt
CCOc1ccc(Cl)cc1Nc1nc(NCCO)nc(N2CCCC2)n1,37.1,-0.1,0.1,4.1,-5.1,12.5,nt,nt
Cc1ccc(Cc2c(C)nc3nc(SCC(=O)NCCCN4CCCCCC4)nn3c2C)cc1,103.1*,38.1,-8.8,-12.6,-25.9,nt,7.6,101.1*
SMILES,UBC13 inh,Apaf1 inhib,SENP7 inh,SENP8 block-1,SENP6 block,SENP8 block-2,Casp3 UBC13 ctr,UBC13 confirm
CN(C(=O)CSc1ncnc2ccccc12)C1CCCCC1,7.2,-5.0,-3.3,-1.4,-10.8,11.0,nt,nt
COc1ccc(-c2cc(-c3cccs3)nc(OC)c2C#N)cc1OC,49.8*,-1.5,6.4,-2.0,-6.8,-383.5,-2.3,44.5
Cn1c(=O)c2c(nc(NCc3ccco3)n2CC(O)CO)n(C)c1=O (centres undefined),0.6,-15.7,1.8,-3.1,-14.1,7.5,nt,nt
Cc1ccc(S(=O)(=O)N2CCN(C(=O)Cn3nc(C(=O)O)c4ccccc4c3=O)CC2)cc1,12.0,-20.2,0.6,1.3,-18.0,nt,nt,nt
CCCCNC(=S)N=Nc1c(O)[nH]c2ccccc12,84.8*,4.4,-8.4,-2.0,10.7,16.8,2.3,101.8*
CCN(CC)CCNC(=O)c1cc2c(=O)n(CC)c3ccccc3c2s1,57.4*,7.9,3.0,6.8,-5.5,-303.5,-0.2,61.9*
Cc1ccc(-c2csc(NC(=O)C[n+]3cc(-c4ccc(C)cc4)n4c3CCC4)n2)cc1,59.7*,30.4,-7.3,-7.6,-17.0,20.3,0.8,69.8*
COc1ccc(NC(=O)CS(=O)CC(=O)Nc2cc(Cl)ccc2OC)cc1 (centres undefined),53.6*,-5.6,-8.7,0.7,0.5,32.9,-2.0,53.3*
CCOC(=O)CN1C(=O)S/C(=C/c2ccc(C)o2)C1=O,-7.3,9.7,-2.7,3.6,11.7,16.1,nt,nt
C/C(=N/NC(=O)CCc1ccccc1)c1ccc2c(c1)OCO2,-2.3,16.7,-6.6,-12.4,-3.7,4.8,nt,nt
O=C(NCC1CCN(Cc2cccc(Cl)c2)CC1)C1CCCN(c2ncnc3c2nc2n3CCCCC2)C1 (centres undefined),93.4*,11.8,14.4,0.0,-17.2,14.9,-3.0,107.4*
CC(=O)N1CCN(CC(=O)O)CC1,-4.1,-22.9,-1.4,-4.7,-15.8,nt,nt,nt
CN1CCN(C2Cc3ccccc3Sc3ccc(Cl)cc32)CC1 (centres undefined),45.0*,37.9,7.9,-7.8,-4.2,4.9,-3.8,25.7
CCC(=O)c1cc2c(C)cc(=O)oc2c(C)c1O,45.4*,0.0,-1.0,1.1,-17.7,-9.9,-2.1,?
Cc1ccc2[nH]c(O)c(N=NC(N)=S)c2c1,79.2*,9.1,-3.2,-3.5,-2.5,22.2,-1.5,95.9*
Cc1ccc2nc(N(CCCN(C)C)C(=O)c3ccc4c(c3)CCCC4)sc2c1,66.2*,16.6,-3.3,0.0,0.3,15.5,0.0,68.6*
COc1cc(OC)c(S(=O)(=O)NC(C)C)cc1C(=O)O,6.0,-11.8,4.3,0.8,4.4,20.6,nt,nt

# Bioassay records deposited in PubChem BioAssay by Sanford-Burnham Center for Chemical Genomics.
